In the library only some 4.1% were active in any assay of this set; here they are far more common.
KCNK9 block: blocks the human KCNK9 two-pore domain potassium channel; Q9NPC2; HEK293 KCNK9, FluxOR thallium flux fluorescence; hits give low values; B-score at 10 µM; hit rate 1.2% among 310,000; AID 488922;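 active = ratio B-score over 3 SD below the library mean, with starting fluorescence within 5 SD of its mean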;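 also: negative B-score means less thallium flux so channel inhibition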
hERG protect: shields human hERG channel from block by proarrhythmic agents; activation (rescue from dofetilide block), less the hit threshold, % at 10 µM; CHO-hERG, FluxOR thallium flux, dofetilide IC70 present; hit rate 0.51% among 310,000; Q12809;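 active = activation above the mean of controls blocked by dofetilide plus 5 SD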;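 also: thallium influx through hERG after potassium depolarization seen as dye fluorescence rise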
Cl transport mod: KCC2 (human) Cl- transport modulation; hit rate 2.2% among 190,000; B-score of Tl+ flux slope (higher = more flux/activation; lower = inhibition) at 10 µM; KCC2 cells, thallium flux FluoZin-2 fluorescence; Q9H2X9;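 active = thallium flux slope and its plate-corrected score both differing from the plate sample mean at a set confidence after two filtering rounds, in either direction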;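 also: slope of fluorescence scaled to starting intensity during 10 to 20 s after thallium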
Target sequence (Q9H2X9 whole entry, looked up): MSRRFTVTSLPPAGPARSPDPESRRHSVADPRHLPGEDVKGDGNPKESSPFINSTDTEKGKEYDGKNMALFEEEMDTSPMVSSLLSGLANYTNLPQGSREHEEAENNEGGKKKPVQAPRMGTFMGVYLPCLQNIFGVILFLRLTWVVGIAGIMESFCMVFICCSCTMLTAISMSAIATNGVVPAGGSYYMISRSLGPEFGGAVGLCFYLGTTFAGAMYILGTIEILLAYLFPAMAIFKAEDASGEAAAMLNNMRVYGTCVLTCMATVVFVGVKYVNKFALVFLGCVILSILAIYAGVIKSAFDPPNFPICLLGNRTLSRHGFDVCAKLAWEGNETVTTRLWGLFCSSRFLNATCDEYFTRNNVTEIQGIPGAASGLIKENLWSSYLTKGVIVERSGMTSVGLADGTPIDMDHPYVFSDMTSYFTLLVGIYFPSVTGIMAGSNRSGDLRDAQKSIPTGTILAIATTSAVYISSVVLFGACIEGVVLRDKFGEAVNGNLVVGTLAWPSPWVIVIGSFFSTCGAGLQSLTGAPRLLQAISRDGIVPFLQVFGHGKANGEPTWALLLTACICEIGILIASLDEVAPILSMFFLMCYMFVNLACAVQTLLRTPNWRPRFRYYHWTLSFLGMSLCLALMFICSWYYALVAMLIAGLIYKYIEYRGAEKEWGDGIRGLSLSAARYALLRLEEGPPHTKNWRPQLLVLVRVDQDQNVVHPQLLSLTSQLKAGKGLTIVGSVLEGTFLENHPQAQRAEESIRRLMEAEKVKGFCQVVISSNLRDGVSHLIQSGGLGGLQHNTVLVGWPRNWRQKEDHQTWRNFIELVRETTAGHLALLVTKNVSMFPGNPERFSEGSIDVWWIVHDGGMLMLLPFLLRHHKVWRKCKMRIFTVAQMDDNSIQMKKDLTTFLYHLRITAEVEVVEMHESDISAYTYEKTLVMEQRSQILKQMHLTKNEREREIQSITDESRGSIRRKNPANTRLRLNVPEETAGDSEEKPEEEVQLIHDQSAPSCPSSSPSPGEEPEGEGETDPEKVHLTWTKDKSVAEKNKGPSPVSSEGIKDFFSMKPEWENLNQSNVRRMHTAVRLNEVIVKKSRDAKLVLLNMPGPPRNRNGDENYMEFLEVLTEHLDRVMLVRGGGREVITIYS
KCNQ1 inh: blocks the human KCNQ1 potassium channel; P51787; CHO-K1 KCNQ1, FluxOR thallium flux fluorescence; hits give high values; B-score at 10 µM; AID 2642; hit rate 1.3% among 310,000;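 active = compounds whose thallium flux B-score, printed positive for inhibition, exceeds three library SD while starting fluorescence stays within three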;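 also: channel opened by potassium depolarization with thallium stimulus after 20 min compound exposure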
KCNK3 block: human KCNK3 channel inhibition, primary screen. hit rate 0.84% among 340,000. B-score at 10 µM. O14649. CHO-KCNK3 thallium flux, FluxOR fluorescence; hits give low values;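 active = B-score under library mean minus 4 SD, starting fluorescence ratio at most library mean plus 5 SD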;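 also: more negative B-score means stronger inhibition of thallium flux through KCNK3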
KCNQ1 act: human KCNQ1 channel potentiation or activation; CHO-K1 KCNQ1, thallium flux FluxOR fluorescence; hits give high values; hit rate 0.35% among 310,000; P51787; B-score at 10 µM;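 active = fluorescence ratio B-score, a plate-corrected score, at least three library SD, with initial intensity B-score within 5 SD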
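System: Stable KCNQ1 CHO-K1 line | Incubation: 90 min dye loading and 20 min compound exposure, both at room temperature | Measure: Ratio B score | Medium: Assay buffer for compound exposure, DMSO matched across wells | Compound dosing: Single-concentration screen | Probe or stimulus: K+/Tl+ depolarizing stimulus | Measured by: Kinetic FluxOR fluorescence, 10 s baseline plus 110 s post-stimulus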
KCNK9 inh conf: confirmation of human KCNK9 potassium channel inhibitors. shares compounds with KCNK9 block. HEK293 KCNK9 cells, FluxOR thallium flux fluorescence. inhibition, % at 10 µM. hit rate 43% among 4,900;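 active = thallium signal inhibited by more than 5 SD of the compound-free buffer control wells, on both duplicate plates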;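 also: 0% = assay buffer control wells without compound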
Kir21 sel: tests whether KCNK9 modulators also affect mouse Kir2.1; shares compounds with KCNK9 block; Kir2.1 cells, FluxOR thallium flux fluorescence; inhibition, % at 10 µM; hit rate 4% among 4,900;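 active = thallium signal drop more than 5 SD beyond the mean of the no-compound control wells, seen in both duplicate plates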;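 also: signal is fluorescence rise after thallium addition divided by baseline fluorescence; plate controls were assay buffer only for no effect and full block by chlorpromazine control for full effect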
HEK293 Tl ctr: non-induced cell nonspecific activity of KCNK9 modulators | shares compounds with KCNK9 block | non-induced KCNK9-HEK293, FluxOR thallium flux | inhibition, % at 10 µM | hit rate 40% among 4,900 | AID 492997;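 active = thallium signal drop beyond 5 SD of the untreated control mean, on both duplicate plates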;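 also: plate controls were buffer only IC0 wells for no effect and SID17386958 at its maximal inhibitory level for full effect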
Starred values were filed as active, the others as inactive; i = inactive; nt = no result given; ! = repeats disagree.

SMILES | KCNK9 block | hERG protect | Cl transport mod | KCNQ1 inh | KCNK3 block | KCNQ1 act | KCNK9 inh conf | Kir21 sel | HEK293 Tl ctr
O=C(COC(=O)CCNS(=O)(=O)c1cccc(C(F)(F)F)c1)NC(=O)NC1CCCCC1 | -14.5* | -12.9 | 0.77 | i | i | i | 61.0%* | i | 31.0%*
COc1cc(OC)c(N(C)S(=O)(=O)c2cccc(C(=O)OCC(=O)N(C)Cc3ccccc3)c2)cc1Cl | nt | nt | nt | nt | i | nt | nt | nt | nt
O=C(Nc1cccnc1)c1cc(-c2ccccc2)on1 | i | -0.7 | -0.718 | i | i | i | nt | nt | nt
O=C1CCc2cc(S(=O)(=O)Nc3ccccc3)cc3c2N1CC3 | i | -6.8 | nt | i | i | i | nt | nt | nt
CCCCc1cc(=O)oc2cc(C)cc(OCC(=O)N3C[C@H]4C[C@@H](C3)c3cccc(=O)n3C4)c12 | i | -5.4 | nt | i | i | i | nt | nt | nt
Clc1ccc(-c2ccnc3nc(N4CCOCC4)nn23)c(Cl)c1 | nt | nt | nt | nt | i | nt | nt | nt | nt
COC(=O)[C@@H](NC(=O)N1CCN(C(=O)C2COc3ccccc3O2)CC1)C(C)C (stereo partly drawn) | i | -11.6 | nt | i | i | i | nt | nt | nt
N#Cc1nc(COc2ccccc2Cl)oc1N1CCCC1 | i | -4.3 | -2.69 | i | i | i | nt | nt | nt
O=C(c1ccc(Oc2ccc(C(F)(F)F)cc2[N+](=O)[O-])cc1)N1CCOCC1 | i | -9.9 | 0.883 | i | i | i | nt | nt | nt
Cn1c(=O)c2c(SCC(=O)Nc3ccc4c(c3)OCCO4)nc(CC(C)(C)C)nc2n(C)c1=O | i | -8.1 | -1.18 | i | i | i | i | i | i
O=C(Nc1cccc(-c2nc3ncccc3o2)c1)c1cc2ccccc2o1 | -8.26* | -21.7 | -0.575 | i | i | i | 66.5%* | i | i
COc1c(CC=C(C)C)cc(C2CC(=O)c3c(O)cc(O)cc3O2)c(CC=C(C)C)c1O (stereo not drawn) | -10.5* | -4.8 | nt | i | nt | i | 67.0%* | i | 50.0%*
CNS(=O)(=O)c1ccc2c(c1)C(=O)c1cc(S(=O)(=O)NC)ccc1CC2 | nt | nt | nt | nt | i | nt | nt | nt | nt
O=C(c1ccncc1)N1CCCC(N2CCN(c3cccc(C(F)(F)F)c3)CC2)C1 (stereo not drawn) | i | -12.9 | nt | i | i | i | nt | nt | nt
O=C(CNC(=O)c1cccc(F)c1)NC1CC1 | nt | nt | nt | nt | i | nt | nt | nt | nt
Cc1ccc(C)c(NS(=O)(=O)c2cc(C(=O)Nc3ccccc3-c3ccccc3)ccc2Cl)c1 | -13.1* | -1.8 | -0.764 | i | i | i | 39.0%* | i | 32.5%*
Cc1cccc(N2CCN(Cc3nc(CC4CC4)no3)CC2)n1 | i | -10.4 | -0.148 | i | i | i | nt | nt | nt
O=C1CC(N(CCc2ccccc2)C(=S)Nc2cc(Cl)ccc2Cl)C(=O)N1c1c(Cl)cccc1Cl (stereo not drawn) | -9.58* | -3.6 | 1.3 | i | i | i | 42.0%* | i | i
O=C(CCc1nnc(-c2ccc3c(c2)OCO3)o1)NC(c1ccccn1)C(F)(F)F (stereo not drawn) | i | -8.0 | -0.509 | i | i | i | nt | nt | nt
Cc1cc(C)c(C)c(OCCCCN(C)Cc2ccccc2)c1 | i | -5.8 | nt | i | i | i | i | 46.5%* | i
CC(C)Oc1ccc(S(=O)(=O)N2CCOCC2)cc1NC(=O)c1cc([N+](=O)[O-])ccc1N1CCOCC1 | i | -17.2 | nt | i | i | i | nt | nt | nt
Cc1ccc(-c2cn(-c3ccccc3)c3[n+]2CCCS3)cc1 | i | -20.0 | 0.174 | i | i | i | nt | nt | nt
S=c1[nH]nc(-c2ccccn2)n1/N=C/c1ccccc1 | i | -4.7 | -0.502 | i | i | i | nt | nt | nt
Cc1sc2nc(CSc3ccccc3)nc(N3CCOCC3)c2c1C | i | -12.0 | -0.587 | i | i | i | i | i | 32.5%*
CCOc1ccccc1NC(=O)COC(=O)c1cccc(-c2ccc(OC(C)=O)cc2)c1 | -10.1* | -9.4 | 0.625 | i | i | i | i | i | 32.0%*
SMILES | KCNK9 block | hERG protect | Cl transport mod | KCNQ1 inh | KCNK3 block | KCNQ1 act | KCNK9 inh conf | Kir21 sel | HEK293 Tl ctr
CCC(C)C(=O)Nc1nc(C)c(-c2csc(Nc3cc(OC)ccc3OC)n2)s1 (stereo not drawn) | -10.9* | -25.6 | 0.244 | i | i | i | 40.5%* | i | 27.0%*
CCOc1ccc(Br)cc1S(=O)(=O)Nc1ccccc1N1CCOCC1 | -10.4* | -10.6 | nt | i | i | i | i | i | i
Cc1ccc(S(=O)(=O)NCC(=O)OCC(=O)c2ccc(Cl)s2)cc1 | i | -2.6 | nt | i | i | i | nt | nt | nt
S=c1[nH]nc(COc2ccccc2)n1Cc1ccccc1 | i | -10.5 | 3.33 | i | i | i | nt | nt | nt
COCCCNC(=O)c1cn(-c2cccc(OC)c2)c(=O)c2ccccc12 | i | -1.4 | nt | i | i | i | nt | nt | nt
Cc1cccc(NC(=O)CN2CCC(C(=O)c3ccc4c(c3)OCCO4)CC2)c1 | i | -9.9 | nt | i | i | i | i | i | i
COc1ccc(OC)c(NC(=S)N(CCc2c(C)[nH]c3ccc(C)cc23)Cc2cccs2)c1 | -9.36* | -18.7 | -0.57 | i | i | i | 34.0%* | i | 30.5%*
N=c1ccn2c(n1)O[C@H]1[C@@H](CO)[C@H](O)O[C@H]12 | nt | nt | nt | nt | i | nt | nt | nt | nt
CN(C)S(=O)(=O)c1ccc(C(=O)Nc2nnc(-c3ccc4c(c3)CCCC4)o2)cc1 | i | -17.7 | 8.08* | i | i | i | i | i | i
CCOc1ccc(S(=O)(=O)N2CCOCC2)cc1NS(=O)(=O)c1ccc(OC)c([N+](=O)[O-])c1 | i | -7.6 | nt | i | i | i | nt | nt | nt
COC(=O)CNc1cccc(C(F)(F)F)c1 | i | 0.1 | 0.037 | i | i | i | nt | nt | nt
CSc1ccccc1NC(=O)C1=CC(c2ccc(C)cc2)=NS(=O)(=O)N1C | i | -9.4 | nt | i | i | i | nt | nt | nt
COC(=O)c1c(NC(=O)c2ccccc2)sc2c1CC(C)(C)OC2 | i | -4.2 | nt | i | i | i | nt | nt | nt
CN(Cc1ccc2ccccc2c1)C(=O)c1ccc(C(F)(F)F)cc1 | i | -7.6 | nt | i | i | i | i | i | 38.0%*
Cc1nn(-c2ccccc2)c(Cl)c1/C=N/NC(=O)OC(C)(C)C | -11.4* | -9.1 | -0.394 | i | i | i | 49.0%* | i | i

Screening results from PubChem BioAssay.
